Screening results as filed in PubChem BioAssay.
An excerpt weighted towards active compounds, which were near 1.6% of everything screened.
FLuc inhib CS: firefly luciferase enzyme inhibitors, primary screen, artefact control for luciferase-based inhibitor screens, biochemical, luminescence, ATPLite. 10 min. actives 1.5% (n = 200,000). inhibition, % at 10 µM;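 active = inhibition above about 50% when tested at 10 µM, limit read from the data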
FLuc stim CS: FLuc activators, initial screening, artefact control for FLuc-dependent activation tests, biochemical, ATPlite luminescence; ATPlite luciferase biochemical, 10 min; 0 = ATP-free wells, 1 = DMSO control; activation factor at 10 µM; Luciferin 4-monooxygenase (Photinus pyralis), P08659; 200,000 tested, under 10 active;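 active = luciferase activation factor, scaled between plate controls, of at least 2 with compound at 10 µM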
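test system = cell-free luciferase reagent | medium = PBS as buffer for the ATP substrate | dosing = test compounds dosed from 2 mM stocks in 100% DMSO | incubation = 10 min at ambient temperature | detection = luminescence measurement of luciferase light output | benchmarks = low control with PBS replacing ATP, high control enzyme plus ATP without compound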
TRAIL sens C8: viability loss with TRAIL in NB7+C8 cells, primary screen, TRAIL sensitizer project, cell-based, ATPlite luminescence; inhibition (viability loss, TRAIL sensitization), % at 10 µM; actives 1% (n = 360,000);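 active = compounds causing at least 50% loss of cell viability in the single-dose screen, relative to plate controls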
PPC-1+TRAIL kill: compounds killing PPC-1 cancer cells with TRAIL present, primary screen, TRAIL potentiator project, ATPLite luminescence, uHTS. PPC-1 cells + TRAIL, ATPLite viability luminescence. cell killing (% activity), % at 4 µM or 5 µM. actives 0.41% (n = 220,000). AID 1443, 2008;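 active = cell killing above 50% in the first pass at 4 µM, then a duplicate retest at 5 µM averaging 50% or more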;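 note: plate controls were cells with TRAIL plus DMSO for no effect and medium-only wells lacking cells for full effect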
PPC-1 tox: cytotoxicity in PPC-1 cells, confirmation, cytotoxicity control for TRAIL apoptosis potentiator project, cell-based, ATP content luminescence; AID 1447, 2008; PPC-1 viability, ATPlite luminescence, overnight; cytotoxicity, % at 5 µM; shares compounds with PPC-1+TRAIL kill; actives 50% (n = 1,200);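 active = reconfirmed compounds whose average cytotoxicity reaches 50% or more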;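 note: 0% = DMSO-treated cells and 100% = wells holding medium but no cells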
* hit, by the source's call; / = no result shown.

SMILES	FLuc inhib CS	FLuc stim CS	TRAIL sens C8	PPC-1+TRAIL kill	PPC-1 tox
Cc1nnc2n1NC(c1ccc(Cl)cc1)C(C(=O)N1CCC(C)CC1)S2 (configuration not stated)	-2	1	3	22	/
Cc1nc2cc(NC(=O)Nc3nccs3)ccc2n1C	81*	0.2	66*	54*	51*
O=C(Nc1ccccc1C(=O)N/N=C/c1ccncc1)c1ccccc1	96*	0	89*	80*	82*
Cc1ccc(C(=O)NNc2ncnc3c2cnn3C)cc1	/	/	15	5	/
O=C(Nc1ccccn1)c1csc2c1CCCC2	44	0.6	18	25	/
COc1ccc(/C=C/C2=NN(C)C(=O)CC2)cc1	81*	0.2	53*	53*	48
c1ccc(-c2cn3c4c(sc3n2)CCCC4)cc1	95*	0.1	85*	82*	83*
CC(=O)c1sc2nc(SCC(=O)NCCc3ccccc3)[nH]c(=O)c2c1C	/	/	-10	/	/
COc1cccc(NC(=O)Nc2ccc3c(c2)nc(C)n3C)c1	92*	0.1	82*	75*	72*
Cc1cc2nc(-c3ccc(SCC(=O)N4CCOCC4)nc3)[nH]c2cc1C	73*	0.3	68*	58*	58*
CCOc1ccc(Nc2nc(N)nc(CCl)n2)cc1	/	/	92*	95*	93*
Cc1cc(C)cc(OCC(=O)NC2=NCCS2)c1	-9	1.1	3	-3	0
O=C(CCl)N=c1sccn1Cc1ccccc1Cl	/	/	95*	98*	95*
Oc1c(Br)cc(C=Nc2ccc3nc(-c4ccccc4)[nH]c3c2)c(O)c1Br	56*	0.4	/	17	/
O=C(O)c1ccc(COc2ccccc2Cl)cc1	3	1	-12	21	/
O=C(Nc1ccc(-c2cn3ccsc3n2)cc1)C1CCCC1	88*	0.1	79*	73*	73*
C/C(=N\OC(=O)c1ccc(F)cc1)c1ccc(F)c(F)c1	/	/	-1	11	/
COc1ccc(O)c(C(=O)CC(=O)c2ccc(F)cc2)c1	21	0.8	80*	80*	75*
O=C(Nc1cccc(S(=O)(=O)N2CCCCC2)c1)c1c2c(nc3ccccc13)CCN(Cc1ccccc1)C2	-6	1.1	3	-17	/
COc1ccc(C(=O)NN/C(C)=C/C(=O)c2ccccc2)cc1	/	/	6	/	/
CCNc1nc(NCC)nc(SCCOC(=O)Nc2ccc(Cl)cc2Cl)n1	-4	1	-7	4	/
COc1ccc(NC(=O)O/N=C/c2c(C)nn(C(C)(C)C)c2C)cc1	/	/	27	72*	74*
Cc1ccnc(NC(=O)Nc2ccc(F)cc2)c1	45	0.6	14	33	/
COc1cc(SC)ccc1C(=O)Nc1ncc(C)s1	93*	0.1	80*	73*	76*
O=C(Nc1nc2ccccc2[nH]1)c1ccccc1[N+](=O)[O-]	12	0.9	14	16	/
SMILES	FLuc inhib CS	FLuc stim CS	TRAIL sens C8	PPC-1+TRAIL kill	PPC-1 tox
Oc1ccc(Br)cc1/C=N/NC(=S)NCCc1ccccc1	/	/	15	/	/
CC(C)C(=O)Nc1cccc(-c2nc3ccccc3c(=O)o2)c1	6	0.9	19	35	/
CCOC(=O)c1cccc(NC(=O)/C=C/c2ccc([N+](=O)[O-])cc2)c1	14	0.9	76*	7	/
CN(C)c1ccc(/C=C2\SC(=O)N(CCc3nnc(N)s3)C2=O)cc1	/	/	81*	65*	68*
CC(=O)Nc1ccc(SCC(=O)c2cc(C)n(Cc3cccs3)c2C)cc1	1	1	39	39	39
O=C(Nc1cccc(/C=C/c2nc3ccccc3c(=O)[nH]2)c1)c1ccccc1Cl	/	/	24	17	/
O=C(O)CC12CC3CC(C1)CC(n1ncc(NCc4ccco4)c(Cl)c1=O)(C3)C2	/	/	-20	36	/
c1ccc(-c2nc(-c3ccccn3)no2)cc1	90*	0.1	75*	72*	66*
CCOc1ccc(-c2cn3ccccc3n2)cc1	97*	0	84*	91*	89*
Cc1csc(NC(=O)c2ccc(C(=O)Nc3nc(C)cs3)cc2)n1	/	/	/	4	/
